“And” between values parts separate entries of the source, which are not always exact repeats. Equal values may be shown once.
Experiments:
[1] = Range is evaluated. (Highest IC50/Lowest IC50); format: functional
SW 1116 = test: Compound was tested for in vitro growth inhibition of primary panel tumor cell line SW1116; format: functional, cell-based, Homo sapiens
Method in brief: (§1)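 Primary-panel lines kept in L15, RPMI 1640 plus pyruvate, or MEM, each with 10% FBS. Cells were seeded at 5×10^4–10^5 cells/mL, preincubated 24 h, then exposed 4 h to 0–200 μg/mL from a 2 mg/mL stock in 10% DMA/PBS. After washout and 72 h further growth, cells were read by SRB. IC50 was the concentration giving 50% survival versus untreated controls.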

SW-620 [2] = test: Compound was tested for in vitro growth inhibition of primary panel tumor cell lines SW620; format: functional, cell-based, Homo sapiens; method in brief: as §1
HT-29 = test: Compound was tested for in vitro growth inhibition of primary panel tumor cell line HT-29/219; format: functional, cell-based, Homo sapiens; method in brief: as §1
SK-OV-3 [3] = test: Compound was tested for in vitro growth inhibition of primary panel tumor cell lines SK-OV-3; format: functional, cell-based, Homo sapiens; method in brief: as §1
A2780 [4] = test: Compound was tested for in vitro growth inhibition of Ovarian carcinoma cell line panel A2780-R; format: functional, cell-based, Homo sapiens
Method in brief: (§2)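 Ovarian lines grown as monolayers in DMEM with 10% FBS, insulin, hydrocortisone and L-glutamine under 6% CO2. Cells were seeded at 3–5 × 10³/well and left to attach overnight. Compounds were freshly dissolved in DMA or water and applied for 96 h in quadruplicate wells. Growth was measured by SRB and reported as IC50.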

HX62 cell line = test: Compound was tested for in vitro growth inhibition of Ovarian carcinoma cell line panel HX62; format: functional, cell-based, Homo sapiens; method in brief: as §2
HT-1376 = test: Compound was tested for in vitro growth inhibition of primary panel tumor cell line HT1376; format: functional, cell-based, Homo sapiens; method in brief: as §1
[5] = Solubility at 25 degrees Celsius in 1-Octanol; format: physicochemical
Method in brief: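 A sample was tumbled in 1-octanol at 25 °C for 24 h and filtered. An aliquot was evaporated and the residue taken up in dilute aqua regia. Gold content was determined as for the aqueous samples, with indium as internal standard.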

SK-OV-3 [6] = test: Compound was tested for in vitro growth inhibition of Ovarian carcinoma cell line panel SK-OV-3; format: functional, cell-based, Homo sapiens; method in brief: as §2
CH1 [7] = test: Compound was tested for in vitro growth inhibition of Ovarian carcinoma cell line panel CH1-R; format: functional, cell-based; method in brief: as §2
CH1 [8] = test: Compound was tested for in vitro growth inhibition of Ovarian carcinoma cell line panel CH1; format: functional, cell-based; method in brief: as §2
[9] = Solubility at 25 degrees Celsius in water; format: physicochemical; settings: buffer
Method in brief: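 5–10 mg sample was tumbled in 5.0 mL water at 25 °C for 24 h and filtered. The solution was diluted as needed and gold was quantified with 1 ppm indium as internal standard.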

A2780 [10] = test: Compound was tested for in vitro growth inhibition of Ovarian carcinoma cell line panel A2780; format: functional, cell-based, Homo sapiens; method in brief: as §2
ZR-75-1 = test: Compound was tested for in vitro growth inhibition of primary panel tumor cell line ZR-75-1; format: functional, cell-based, Homo sapiens; method in brief: as §1
SW-620 [11] = test: Compound was tested for in vitro growth inhibition of primary panel tumor cell line SW620; format: functional, cell-based, Homo sapiens; method in brief: as §1
Mus musculus [12] = test: Compound was evaluated for antitumor activity (RTV) in HT1376 carcinoma Xenograft, at a dosage 4.5 mg/kg on day 21; format: functional, organism-based; design: dose 4.5 mg/kg
Method in brief: (§3)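 HT1376 tumor fragments implanted subcutaneously in nude mice flanks; mice with established palpable tumors randomized into groups of 6 (controls 10). Compounds given intraperitoneally as suspensions in 0.5% carboxymethylcellulose in 0.9% saline, on days 0, 7, 14 and 21. Tumor dimensions on days 0, 7, 14, 21, 28. RTV = 100(mean tumor volume at assessment)/(mean start volume).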

Mus musculus [13] = test: Compound was evaluated for antitumor activity (T/C) in HT1376 carcinoma Xenograft, at a dosage 4.5 mg/kg on day 13; format: functional, organism-based; design: dose 4.5 mg/kg
Method in brief: (§4)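 Nude mice carrying subcutaneous flank HT1376 fragments; treatment began once tumors were established and palpable, randomized into groups of 6 treated and 10 control mice. Dosing was ip as a suspension in 0.5% carboxymethylcellulose in 0.9% saline on days 0, 7, 14 and 21, at the MTD and two 2-fold dilutions. Tumors were measured on days 0-28. RTV = 100(mean volume at assessment)/(mean start volume); T/C = treated RTV/control RTV.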

Mus musculus [14] = test: Compound was evaluated for antitumor activity (T/C) in HT1376 carcinoma Xenograft, at a dosage 4.5 mg/kg on day 7; format: functional, organism-based; design: dose 4.5 mg/kg; method in brief: as §4
Mus musculus [15] = test: Compound was evaluated for antitumor activity (RTV) in HT1376 carcinoma Xenograft, at a dosage 4.5 mg/kg on day 28; format: functional, organism-based; design: dose 4.5 mg/kg; method in brief: as §3
Mus musculus [16] = test: Compound was evaluated for antitumor activity (T/C) in HT1376 carcinoma Xenograft, at a dosage 4.5 mg/kg on day 21; format: functional, organism-based; design: dose 4.5 mg/kg; method in brief: as §4
Mus musculus [17] = test: Compound was evaluated for antitumor activity (T/C) in HT1376 carcinoma Xenograft, at a dosage 4.5 mg/kg on day 28; format: functional, organism-based; design: dose 4.5 mg/kg; method in brief: as §4
Mus musculus [18] = test: Compound was evaluated for antitumor activity (RTV) in HT1376 carcinoma Xenograft, at a dosage 4.5 mg/kg on day 7; format: functional, organism-based; design: dose 4.5 mg/kg; method in brief: as §3
Mus musculus [19] = test: Compound was evaluated for antitumor activity (RTV) in HT1376 carcinoma Xenograft, at a dosage 4.5 mg/kgon day 13; format: functional, organism-based; design: dose 4.5 mg/kg

| Substance | Range [1] | IC50 (SW 1116) | IC50 (HT-29) | IC50 (SK-OV-3 [3]) | IC50 (A2780 [4]) | IC50 (HX62 cell line) | IC50 (HT-1376) | Solubility [5] | IC50 (SK-OV-3 [6]) | IC50 (CH1 [7]) | IC50 (CH1 [8]) | Solubility [9] | IC50 (A2780 [10]) | IC50 (ZR-75-1) | other results |
| --- | --- | --- | --- | --- | --- | --- | --- | --- | --- | --- | --- | --- | --- | --- | --- |
| Dichloro[2-(dimethylamino)methyl]phenyl-C,N]gold-(III) | 4.6 and 13.3 |  |  |  |  |  |  |  |  |  |  |  |  |  |  |
| Acetato[2-(dimethylamino)methyl]phenyl-C,N]gold-(III) |  | 238 µM | 67 µM | 13 µM | 35 µM | 34 µM | 13 µM | > 5.28 mM | 107 µM | 12 µM | 11 µM | > 5.23 mM | 3.5 µM | 45 µM | IC50 (SW-620 [2]): 281 µM |
| Bis(thiocyanato)[2-(dimethylamino)methyl]phenyl-C,N]gold-(III) | 7.6 and 19.5 |  |  |  |  |  |  |  |  |  |  |  |  |  |  |
| Oxalato[2-(dimethylamino)methyl]phenyl-C,N]gold-(III) Hemihydrate |  | 215 µM | 19 µM | 10 µM | 35 µM | 30 µM | 10 µM | 0.17 mM | 42 µM | 13 µM | 11 µM | 0.43 mM | 3.7 µM | 41 µM | IC50 (SW-620 [11]): 205 µM |
| CISPLATIN |  |  |  |  |  |  |  |  |  |  |  |  |  |  | RTV (Mus musculus [12]): 544; T/C (Mus musculus [13]): 0.72; T/C (Mus musculus [14]): 0.88; RTV (Mus musculus [15]): 1050; T/C (Mus musculus [16]): 0.61; T/C (Mus musculus [17]): 0.73; RTV (Mus musculus [18]): 245; RTV (Mus musculus [19]): 364 |
